Measured values: article PMC5976253 (Journal of medicinal chemistry, 2018)
Entries after “also recorded” stand apart in the source; their conditions may differ.

Tests used:
rat UT-B = molecular target: T1, rat UT-B (Rattus norvegicus, UniProt P97689); experiment: UT-B inhibition, erythrocyte lysis assay; assay type: cell-based
T1 sequence (P97689 1-384): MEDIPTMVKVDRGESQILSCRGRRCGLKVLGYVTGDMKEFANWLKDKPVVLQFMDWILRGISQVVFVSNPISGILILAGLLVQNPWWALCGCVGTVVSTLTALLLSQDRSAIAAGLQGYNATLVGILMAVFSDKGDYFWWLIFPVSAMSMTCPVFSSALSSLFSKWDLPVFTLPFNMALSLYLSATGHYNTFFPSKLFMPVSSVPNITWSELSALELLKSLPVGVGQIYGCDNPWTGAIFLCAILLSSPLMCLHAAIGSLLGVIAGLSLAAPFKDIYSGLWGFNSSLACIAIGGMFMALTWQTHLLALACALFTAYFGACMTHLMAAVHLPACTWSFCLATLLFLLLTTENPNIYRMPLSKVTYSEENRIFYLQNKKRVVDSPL
How it was run: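 Rat whole blood was diluted to ~1.5% hematocrit in PBS with 1.25 M acetamide and 5 mM glucose, then incubated 15 min with test compound. Suspension was added rapidly to wells and mixed vigorously, and lysis was read as absorbance at 710 nm. Controls were isosmolar buffer (nonlysed) and 0.7 mM phloretin (lysed), with % lysis normalized between them; mean ± SEM, n = 3.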

rat UT-A1 = molecular target: T2, rat UT-A1 (Rattus norvegicus, UniProt Q62668); assay type: cell-based
T2 sequence (Q62668 1-929): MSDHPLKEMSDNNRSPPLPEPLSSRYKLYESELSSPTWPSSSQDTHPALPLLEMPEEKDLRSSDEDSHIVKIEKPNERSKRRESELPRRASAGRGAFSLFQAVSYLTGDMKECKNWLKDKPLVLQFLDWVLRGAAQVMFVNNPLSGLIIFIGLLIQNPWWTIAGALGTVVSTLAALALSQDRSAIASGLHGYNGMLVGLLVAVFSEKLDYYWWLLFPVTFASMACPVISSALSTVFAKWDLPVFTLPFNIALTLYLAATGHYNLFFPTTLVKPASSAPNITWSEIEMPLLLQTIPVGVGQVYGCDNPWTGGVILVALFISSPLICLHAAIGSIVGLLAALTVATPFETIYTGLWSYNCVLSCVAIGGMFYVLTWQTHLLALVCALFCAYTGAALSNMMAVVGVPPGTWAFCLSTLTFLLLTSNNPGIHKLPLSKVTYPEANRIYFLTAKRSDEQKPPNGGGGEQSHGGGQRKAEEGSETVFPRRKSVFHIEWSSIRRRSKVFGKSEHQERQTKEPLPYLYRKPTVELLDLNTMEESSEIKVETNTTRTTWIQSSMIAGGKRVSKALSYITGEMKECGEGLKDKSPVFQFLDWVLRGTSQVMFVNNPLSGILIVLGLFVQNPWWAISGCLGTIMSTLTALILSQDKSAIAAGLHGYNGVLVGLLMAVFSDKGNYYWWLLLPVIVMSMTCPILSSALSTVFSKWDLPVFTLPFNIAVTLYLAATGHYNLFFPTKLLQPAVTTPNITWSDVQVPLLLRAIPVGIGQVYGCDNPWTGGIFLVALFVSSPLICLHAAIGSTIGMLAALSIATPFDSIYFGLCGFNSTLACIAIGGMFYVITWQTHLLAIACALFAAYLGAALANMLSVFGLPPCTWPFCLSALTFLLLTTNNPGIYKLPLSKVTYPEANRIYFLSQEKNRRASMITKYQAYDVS
How it was run: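 MDCK cells co-expressing rat UT-A1, AQP1 and YFP were used, selecting a clone with bright YFP and relatively low AQP1. Urea transport was read by plate-reader fluorescence, referenced to DMSO (0%) and phloretin (100%). Concentration–inhibition data are mean ± SEM, n = 3. For reversibility, cells were preincubated with 0.5 µM compound and PBS-washed before assay. For kinetics, 0.5 µM was added at varied times before assay. Urea gradients were 200, 400 and 800 mM.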

Rat pharmacokinetics = assay type: in vivo; conditions: 4 mg/kg intravenous
How it was run: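 Tail-vein blood was taken at 15, 30, 60, 120 and 180 min, serum separated, and urine collected in metabolic cages for 3 h; samples were stored at −20 °C. LC/MS (ESI positive) quantified compound against standards spiked into control rat urine and plasma.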

rats = experiment: Diuretic studies in rats; assay type: in vivo; conditions: rat, 4 mg/kg intravenous, compared with pretreatment
How it was run: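 Male Wistar rats (250–300 g), acclimated individually in metabolic cages for 3 days (6 h/day), with food and water ad libitum. Spontaneously voided urine was collected for 3 h. Test compound or vehicle was then given IV via catheter at 4 mg/kg in saline with 20% dimethylacetamide and 1.28 mg/mL NaOH, and urine was collected for a further 3 h. Read-outs were volume and freezing-point osmolality; mean ± SEM, n = 4; paired t-test versus −3 to 0 h.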

SMILES	UT-B inhibition (in words) (rat UT-B)	UT-A1 inhibition (in words) (rat UT-A1)	further results
COc1ccc(-c2cccc(-c3ccn(Cc4csc(C)n4)n3)c2)nn1 [compound 2]	little UT-B inhibition	–	–
COc1ccc(Cl)c(S(=O)(=O)Nc2ccc(Nc3nc4ccccc4n4cnnc34)cc2)c1 [8am]	–	inactive	–
COc1ccc(Cl)c(S(=O)(=O)Nc2ccc(Oc3nc4ccccc4n4cnnc34)cc2)c1 [8ag]	–	inactive	–
CC(=O)Nc1ccc(-c2noc(C3CCCN(C(=O)c4ccccc4F)C3)n2)cc1 (stereo not shown) [compound 1]	little UT-B inhibition	–	–
CCCc1nnc2c(Oc3ccc(NS(=O)(=O)c4cc(Cl)ccc4OC)cc3)nc3ccccc3n12 [8ay]	–	–	Reversibility of UT-A1 inhibition (rat UT-A1; 0.5 µM for 15 min followed by washing): fully reversed; half-time for UT-A1 inhibition (rat UT-A1; after addition of 0.5 µM compound): ~ 2 min; IC50 for UT-A1 at different urea concentration gradients (inhibition mechanism) (rat UT-A1; urea 200, 400 and 800 mM): similar
COc1ccc(Cl)cc1S(=O)(=O)Nc1ccc(Oc2nc3cc(Cl)c(Cl)cc3n3cnnc23)cc1 [8bi]	–	inactive	–
COC(=O)c1sc2nc3c(cc2c1N)CN(Cc1ccccc1)CC3 [compound 4]	–	low potency	–
COc1ccc(Cl)cc1S(=O)(=O)Nc1ccc(Oc2nc3ccccc3n3c(C)nnc23)cc1 [8an]	–	inactive	–
O=C(Nc1ccon1)c1cc(-c2ccccc2)nc2ccccc12 [compound 3]	little UT-B inhibition	–	–
CCCc1nnc2c(Oc3ccc(NS(=O)(=O)c4cc(Cl)ccc4OC)cc3)nc3cc(F)c(F)cc3n12 [8bl]	–	–	serum concentration (Rat pharmacokinetics; for 3 h): greater than 2 µM; urine concentration (Rat pharmacokinetics; urine collected for 3 h): 6 to 8 µM; 3 h urine volume (rats): marked diuresis; also recorded: significantly increased; urine osmolality (rats): reduced urinary osmolality
COc1ccc(Cl)cc1S(=O)(=O)Nc1ccc(Oc2nc3ccccc3n3cnnc23)cc1 [8aa, N-(4-([1,2,4]Triazolo[4,3-a]quinoxalin-4-yloxy)-phenyl)-5-chloro-2-methoxybenzenesulfonamide]	modest activity	–	–
